Screens as filed in PubChem.
Most compounds without a hit are left out; they make up all but 4.2% or so of the library.
CHOP inhibitor: inhibitors of CHOP promoter induction, primary screen, cell-based, unfolded protein response, luciferase reporter | CHO-K1 CHOP-promoter luciferase, tunicamycin-induced, 15-18 h | AID 2732, 2010 | hit rate 3.8% among 220,000 | inhibition, % at 10 µM;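 active = compounds that reduced the stress-induced luciferase reporter signal by more than about 70% of percent inhibition, limit read from the data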;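 also: 0% = tunicamycin plus vehicle and 100% = wells without tunicamycin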
Hep lipid drop: inhibitors of hepatocyte lipid droplet formation, primary screen, imaging, high-throughput imaging, BODIPY stain; hit rate 0.4% among 240,000; AML12 mouse hepatocytes, oleate lipid droplets; AID 1656, 2009; inhibition, % at 6.5 µM;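 active = lipid droplet intensity inhibited by at least 50%, with more than 500 cells counted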
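Material – mouse AML12 hepatocyte cell line, fixed after treatment · Compound dosing – one dose, 6.5 µM compound · Times – compound with oleate, overnight · Measured by – Image-based BODIPY and DAPI two-channel analysis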
TMEM16A inh: TMEM16A chloride channel inhibitors, primary screen, cell-based, HTS. Anoctamin-1 (Mus musculus), Q8BHY3. HEK293 TMEM16A/YFP iodide influx fluorescence, ionomycin. normalized B-score (activity score, 25-100; higher = stronger inhibition) at 10 µM. hit rate 1.2% among 310,000. AID 588511, 2011;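 active = ratio plate-corrected score three or more library SD toward inhibition, starting fluorescence score within five deviations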;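 also: score derived from kinetic fluorescence span divided by baseline fluorescence per well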
TMEM16A act: TMEM16A chloride channel activators or potentiators, primary screen, cell-based, HTS. B-score at 10 µM. AID 623877, 2012. hit rate 0.3% among 340,000. HEK293 TMEM16A/YFP-H148Q/I152L, iodide quench fluorescence; stronger effect = lower value;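 active = fluorescence-ratio B-score plate-corrected deviation score at least 3 library SD below zero, with starting fluorescence score within 5 deviations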;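 also: channel opened by trigger with iodide after compound preincubation; score built on the fluorescence ratio of max minus min over baseline; more negative score means more quench and so TMEM16A activation or potentiation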
UPR XBP1 act: activators of adaptive XBP1 UPR arm, primary screen, cell-based, CHO-XBP1 luciferase reporter, luminescence, uHTS; IRE1-XBP1 UPR activation; percent of tunicamycin response, DMSO as zero; activation, % at 20 µM; hit rate 0.33% among 330,000; AID 463104, 2010;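 active = versus positive control, 20 µM dose yields 30% or more activation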;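 also: 100% = tunicamycin at 10 µg/mL and 0% = DMSO only wells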
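Material: CHO-XBP1 cells stably carrying IRE1-XBP1-driven luciferase reporter / Amount: 1000 cells per well / Compound: 20 µM, 1% DMSO / Times: 6 h treatment, 37 °C / Detection: luciferase luminescence / Measure: % activation of reporter signal versus tunicamycin and DMSO controls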
CHOP UPR activ: activators of apoptotic CHOP UPR arm, primary screen, cell-based, CHO-CHOP luciferase reporter, luminescence, uHTS; UPR activation; percent of tunicamycin response over DMSO baseline; activation, % at 10 µM; hit rate 0.34% among 330,000; AID 449763, 2010;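 active = at 10 µM dose, activation of 40% or more, normalized to positive control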;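 also: 100% = tunicamycin at 10 µg/mL and 0% = DMSO alone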
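System: CHO-CHOP luciferase reporter cell line | Buffer or medium: F12 medium containing 10% fetal bovine serum | Doses: One dose, 10 µM in 0.5% DMSO | Times: 6 h compound exposure at 37 °C after overnight seeding | Signal: Luciferase luminescence | Read-out: % activation vs tunicamycin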
UPR XBP1 confirm: IRE1-XBP1 UPR arm activators, confirmation, cell-based, CHO-XBP1 luciferase reporter, luminescence, single concentration. shares compounds with UPR XBP1 act. activation, % at 20 µM. hit rate 63% among 1,000;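 active = reporter signal at least 30% of the positive control's activation in two or more of four replicate wells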;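 also: plate controls were DMSO negative control for no effect and tunicamycin 10 µg/mL positive control for full effect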
Numbers without * were called inactive; i = inactive; / = not tested or not shown.

SMILES	CHOP inhibitor	Hep lipid drop	TMEM16A inh	TMEM16A act	UPR XBP1 act	CHOP UPR activ	UPR XBP1 confirm
Cc1cccc(NC(=O)c2nc[nH]c2C(=O)Nc2ccccc2[N+](=O)[O-])c1	12.8	24.4	i	i	30.3*	12.8	42.2*
CCN(CC)C(=O)c1[nH]cnc1C(=O)Nc1cccc(C)c1	/	/	/	i	-1.6	3.0	/
N#C/C(=C(/O)c1ccccc1F)c1nc2cc(C(F)(F)F)ccc2s1	25.6	-3.3	i	i	-3.4	2.8	/
COc1cc2c(cc1NC(=S)NC(=O)/C=C/c1ccco1)oc1ccccc12	-42.7	-24.0	i	i	52.4*	11.0	77.3*
O=C(COC(=O)c1ccccc1NCCO)Nc1cc(C(F)(F)F)ccc1N1CCOCC1	/	-1.9	i	i	2.1	1.0	/
Cc1cc(Cl)ccc1OCC(=O)OCC(=O)Nc1ccc(F)c([N+](=O)[O-])c1	-8.2	-6.8	i	i	/	/	/
c1ccc(C(CN2CCCCC2)Oc2ccccn2)cc1 (stereo not given)	/	/	/	i	/	/	/
COC(=O)c1ccc(CNC(=O)Cn2nnnc2CN(C)C(C)C)cc1	/	3.0	i	i	-5.8	-1.2	/
C=CCOc1ccc(/C=N/n2nnnc2N)cc1OC	/	/	i	i	-1.1	2.4	/
COc1ccc(-c2cc(C(F)F)n3ncc(C(=O)Nc4ccc(C(=O)N5CCOCC5)cc4)c3n2)cc1	58.0	8.3	i	i	33.0*	6.2	51.6*
O=[N+]([O-])c1ccc(-c2ccc(/C=N/Nc3nc(NCc4ccccc4)nc(N4CCOCC4)n3)o2)cc1	-48.0	10.6	i	i	46.7*	33.6	25.1
COc1ccc(-c2sc3cc4c(cc3c2C#CC2(N)CCCCC2)OCO4)cc1	/	/	/	i	33.6*	11.4	15.1
COCOc1cc(O)c(C(=O)/C=C/c2ccccc2)c(OCOC)c1	/	/	i	i	40.3*	22.4	27.5
COc1ccc(/C=N/Nc2cc(C)nc3ccc(Br)cc23)cc1	/	22.6	i	i	32.1*	20.0	36.3*
COc1ccc(C(=O)Oc2cc3c4c(c2)C(C)=CC(C)(C)N4C(=O)C3=O)cc1OC	-3.0	2.2	i	i	64.7*	3.6	30.8*
CCN(CC)S(=O)(=O)c1ccc2c(c1)C(=NO)c1cc(S(=O)(=O)N(CC)CC)ccc1-2	-21.9	-0.9	i	i	51.6*	14.0	78.6*
COc1ccc(/C=C/C(=O)NC(=S)NNC(=O)c2cc(OC)c(OC)c(OC)c2)cc1OC	14.6	-1.8	i	i	0.8	-1.5	/
CC1CC(C)(C)Nc2ccc(OC(=O)c3ccco3)cc21 (stereo not given)	38.1	/	i	i	-13.5	-0.2	/
Clc1ccc2c(c1)C(N1CCNCC1)Cc1ccccc1S2 (stereo not given)	79.3*	-5.1	25*	i	62.9*	5.3	72.5*
CCCCOc1ccc(/C=C/C(=O)OCC(=O)NC2CCS(=O)(=O)C2)cc1OCC (stereo not given)	/	/	i	i	-0.8	0.1	/
CC[C@@H]1CC=C[C@H]2[C@H]1C(=O)N(Cc1ccccc1)[C@H]2c1ccc(OC)c(Cl)c1	59.6	-11.7	i	i	-2.2	-1.6	/
O=C(Cn1ccc2ccccc2c1=O)NCC(=O)N1CCN(c2ccccc2F)CC1	/	-5.8	i	i	-6.6	-1.3	/
CCN(C(=O)COC(=O)c1oc2ccccc2c1C)c1c(N)n(Cc2ccccc2)c(=O)[nH]c1=O	/	/	/	i	1.2	-1.1	/
c1ccc(-c2cc(-c3nnc4n3N=C(c3ccc5ccccc5c3)CS4)[nH]n2)cc1	-14.4	14.9	i	i	32.2*	31.5	4.3
COCCCNCC1C(Oc2ccc(Cl)cc2)C(=O)N1c1ccccc1C (stereo not given)	13.5	13.9	i	i	36.2*	0.0	-1.3
SMILES	CHOP inhibitor	Hep lipid drop	TMEM16A inh	TMEM16A act	UPR XBP1 act	CHOP UPR activ	UPR XBP1 confirm
CC(C)(C)c1ccc(C(=O)Nc2ccc(O)c3c(=O)cc(-c4cccc(Cl)c4)oc23)cc1	33.6	-0.7	i	i	55.2*	21.1	52.4*
COCc1cc(C)nc(SCC(=O)c2ccc(O)c(O)c2)c1C#N	18.9	11.6	i	i	40.6*	16.5	43.0*
Cc1cccc2sc(NC(=O)C3CSC4(C)CCC(=O)N34)nc12 (stereo not given)	/	0.4	i	i	30.8*	-0.1	-1.8
FC(F)(F)c1cc(CCN2CCNC[C@@H]2Cc2ccccc2)cc(C(F)(F)F)c1	/	/	i	i	36.7*	1.7	17.8
O=C(C[n+]1ccc(-c2cc(C(=O)Nc3cccc(C(F)(F)F)c3)c3ccccc3n2)cc1)c1cccc([N+](=O)[O-])c1	81.5*	-28.3	i	i	105.9*	11.0	91.0*
CC(=O)c1ccc(S(=O)(=O)NCC(=O)Nc2nc3ccccc3[nH]2)cc1	/	/	/	i	-2.5	1.6	/
NC1=NC[C@@H](CC2CCCCC2)N1CCc1cc(C(F)(F)F)cc(C(F)(F)F)c1	/	/	/	/	49.0*	1.2	54.9*
C[C@H]1[C@H](C)CC[C@]2(C(=O)O)CC[C@]3(C)C(=CC[C@@H]4[C@@]5(C)C[C@@H](O)[C@H](O)C(C)(C)[C@@H]5CC[C@]43C)[C@H]12	72.4*	-4.0	i	-9.75*	103.3*	1.4	123.7*
CCOC(=O)c1ccc(N2Cc3ccccc3C2=NC(=O)c2cccc([N+](=O)[O-])c2)cc1	/	/	i	i	56.1*	16.4	5.3
N#C/C(N)=C(/C#N)N=Cc1cccc(Cl)c1	7.3	-18.7	i	i	0.0	2.8	/
CC1(C)SC(=S)N(/N=C/c2ccccc2O)C1N(O)C(=O)Nc1ccccc1 (stereo not given)	-12.7	-0.3	i	i	-3.5	-0.1	/
Nc1ccc(NC(=O)c2ccccc2)c2c1C(=O)c1ccccc1C2=O	-0.5	/	i	i	32.1*	0.5	26.1
Cn1c(=O)c2c(nc(NCCNC(=O)c3ccco3)n2Cc2ccccc2)n(C)c1=O	/	5.2	i	i	-2.4	0.1	/
